Results published in ChEMBL document CHEMBL1123549, “Detection of N-acetyl-p-benzoquinone imine produced during the hydrolysis of the model phenacetin metabolite N-(pivaloyloxy)phenacetin” (J Med Chem, 1986).

Key:
Format in all cases: ADME
[1] = Pseudo-first-order rate constant for the decomposition of compound at 25 degree C in presence of K2HPO4/[…]/HCl at pH 5.75; conditions: buffer
How it was run: (§1)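 Hydrolysis followed by UV absorbance (repetitive scans; traces at 266.5 and 245 nm) at 25.0 ± 0.1 °C in 5 vol % CH3CN-H2O, ionic strength 0.50 M (KCl). Media were HCl solutions, or acetate or phosphate buffers at 0.01 M total buffer. Meter pH was corrected by subtracting 0.05. Rate constants came from fitting absorbance vs. time to a first-order or two-consecutive-first-order equation.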

[2] = Pseudo-first-order rate constant for the decomposition of compound at 25 degree C in presence of KOAc/HCl at pH 4.60; conditions: buffer, pH 4.6; how it was run: as §1
[3] = Pseudo-first-order rate constant for the decomposition of compound at 25 degree C in presence of HCl at pH 2.00; Too fast to measure by conventional methods; conditions: buffer; how it was run: as §1
[4] = (§2) Pseudo-first-order rate constant for the decomposition of compound at 25 degree C in presence of HCl at pH 1.00; conditions: buffer
How it was run: (§3)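 Hydrolysis run in 5 vol % CH3CN-H2O, ionic strength 0.50 M (KCl), HCl solution, (25.0 ± 0.1) °C. pH meter readings corrected as pH = reading − 0.05, calibrated on standardized HCl. Progress followed by repetitive UV absorbance scans. Absorbance vs. time at 266.5 and 245 nm fit by least squares to the rate equation for two consecutive first-order processes, giving pseudo-first-order rate constants.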

[5] = (§4) Pseudo-first-order rate constant for the decomposition of compound at 25 degree C in presence of HCl at pH 2.00; conditions: buffer; how it was run: as §3
[6] = Pseudo-first-order rate constant for the decomposition of compound at 25 degree C in presence of K2HPO4/[…]/HCl at pH 6.77; conditions: buffer; how it was run: as §1
[7] = as §4; conditions: buffer; how it was run: as §1; remark: listed apart in the source
[8] = Pseudo-first-order rate constant for the decomposition of compound at 25 degree C in presence of KOAc/HCl at pH 5.64; conditions: buffer; how it was run: as §1
[9] = Pseudo-first-order rate constant for the decomposition of compound at 25 degree C in presence of KOAc/HCl at pH 3.71; conditions: buffer; how it was run: as §1
[10] = as §2; conditions: buffer; how it was run: as §1; remark: listed apart in the source
[11] = Pseudo-first-order rate constant for the decomposition of compound at 25 degree C in presence of HCl at pH 3.02; conditions: buffer; how it was run: as §1
[12] = Pseudo-first-order rate constant for the decomposition of compound at 25 degree C in presence of HCl at pH 1.00; Too fast to measure by conventional methods; conditions: buffer; how it was run: as §1
[13] = Pseudo-first-order rate constant for the decomposition of compound at 25 degree C in presence of K2HPO4/[…]/HCl at pH 7.55; conditions: buffer; how it was run: as §1
[14] = Pseudo-first-order rate constant for the decomposition of compound at 25 degree C in presence of HCl at pH 2.31; conditions: buffer; how it was run: as §3
[15] = Pseudo-first-order rate constant for the decomposition of compound at 25 degree C in presence of HCl at pH 1.30; conditions: buffer, pH 1.3; how it was run: as §3
[16] = Pseudo-first-order rate constant for the decomposition of compound at 25 degree C in presence of HCl at pH 1.59; conditions: buffer; how it was run: as §3
[17] = Pseudo-first-order rate constant for the decomposition of compound at 25 degree C in presence of HCl at pH 2.62; conditions: buffer; how it was run: as §3

CCOc1ccc(N(OC(=O)C(C)(C)C)C(C)=O)cc1
k0 [1]: 0.0226 s⁻¹ | k' [1]: 0.000303 s⁻¹ | k'' [1]: 0.00287 s⁻¹ | k0 [2]: 0.0263 s⁻¹ | k' [2]: 0.0037 s⁻¹ | k'' [2]: 0.000642 s⁻¹ | k' [3]: Too fast to measure by conventional methods | k'' [4]: 0.00606 s⁻¹ | k'' [5]: 0.000996 s⁻¹ | k0 [6]: 0.0219 s⁻¹ | k' [6]: 0.0000512 s⁻¹ | k0 [7]: 0.0252 s⁻¹ | k0 [8]: 0.0224 s⁻¹ | k' [8]: 0.000394 s⁻¹ | k'' [8]: 0.00261 s⁻¹ | k0 [9]: 0.0246 s⁻¹ | k' [9]: 0.0246 s⁻¹ | k'' [9]: 0.000471 s⁻¹ | k0 [10]: 0.0271 s⁻¹ | k0 [11]: 0.0205 s⁻¹ | k' [11]: 0.155 s⁻¹ | k'' [11]: 0.000476 s⁻¹ | k' [12]: Too fast to measure by conventional methods | k0 [13]: 0.0214 s⁻¹ | k' [13]: 0.0000288 s⁻¹

CC(=O)N=C1C=CC(=O)C=C1
k'' [14]: 0.000703 s⁻¹ | k'' [4]: 0.00639 s⁻¹ | k'' [5]: 0.000977 s⁻¹ | k'' [15]: 0.0034 s⁻¹ | k'' [16]: 0.0019 s⁻¹ | k'' [17]: 0.000575 s⁻¹
